Laboratory results taken from publication PMC6467728 (Journal of medicinal chemistry, 2019).
“Also recorded” adds a separate entry of the source. Read-outs that look alike come from different tables or passages of the source.

How the values were obtained:
IP6K = settings: prior report; cited from earlier work
[1] = tested on: AKT activity in HCT116 cells; test: AKT activity; type: cell-based, human; settings: 3 h
Summary of the method: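 HCT116 cells, 1 day post-confluent, were exposed 3 h to 10 µM TNP, 2.5 µM test compound or DMSO vehicle (0.1% final). Cells were PBS-washed and lysed in cold Tris-HCl pH 7.4 buffer with 1% Triton X-100 plus protease-phosphatase inhibitors. Blots of 20 µg protein were probed for T308 p-AKT and total AKT. The p-AKT/total ratio was normalized to the gel sum; means ± standard errors, n=5, Dunnett ANOVA.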

[2] = tested on: IP6K activity (InsP levels) in HEK293 cells; test: HPLC analysis of InsP5, InsP6 and InsP7 levels in HEK293 cells; type: cell-based; settings: HEK293, 2.5 µM, 3.5 h
Summary of the method: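 HEK293 cells were labeled with [³H]inositol (20 µCi/ml), then treated 3.5 h with 2.5 µM test compound in DMSO (0.1% final) or vehicle. Cells were quenched with perchloric acid, and extracted [³H]InsP5, InsP6 and InsP7 were resolved by CarboPac HPLC. Values are means ± standard errors, n=3; one-way ANOVA (Dunnett) vs DMSO control.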

[3] = tested on: AKT activity in 3T3-L1 preadipocytes; test: AKT activity; type: cell-based; settings: 3 h
Summary of the method: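 Lysates were made in ice-cold Tris-HCl pH 7.4/NaCl/1% Triton X-100 with protease-phosphatase inhibitors and cleared at 4 °C. Blots of 20 µg protein were probed for p-AKT T308 and total AKT. Ratios were normalized to the per-gel sum; n=3, Dunnett ANOVA vs DMSO.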

[4] = tested on: IP6K / IPMK activity (InsP7, InsP5, InsP6 levels) in HCT116 cells; type: cell-based, human
[5] = cited from earlier work
hIP6K2 = target: T1, hIP6K2 (Homo sapiens, UniProt Q9UHH9); test: hIP6K2 Adapta TR-FRET kinase assay; type: biochemical; settings: for fold higher IC50 against hIP6K2 compared to 5: relative to compound 5; for fold higher IC50 against hIP6K2 compared to 3: relative to compound 3
T1 sequence (Q9UHH9 1-426): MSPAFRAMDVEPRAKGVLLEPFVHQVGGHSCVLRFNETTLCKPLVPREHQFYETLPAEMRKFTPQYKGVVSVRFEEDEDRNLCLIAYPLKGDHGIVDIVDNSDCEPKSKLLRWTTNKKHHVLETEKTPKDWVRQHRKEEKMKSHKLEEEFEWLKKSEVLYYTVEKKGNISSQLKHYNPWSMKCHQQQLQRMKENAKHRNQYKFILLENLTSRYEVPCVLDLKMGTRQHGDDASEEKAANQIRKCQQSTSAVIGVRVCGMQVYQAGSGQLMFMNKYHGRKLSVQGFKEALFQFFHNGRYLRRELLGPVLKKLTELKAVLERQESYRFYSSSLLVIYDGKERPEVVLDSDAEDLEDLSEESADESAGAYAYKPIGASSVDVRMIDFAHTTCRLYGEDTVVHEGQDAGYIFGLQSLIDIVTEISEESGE

hIPMK = hIPMK (Homo sapiens, UniProt Q8NFU5); test: hIPMK Adapta TR-FRET kinase assay; type: biochemical; settings: for fold higher IC50 (reduction in inhibitory activity) against hIPMK compared to 2: relative to compound 2
Chain of hIPMK (Q8NFU5 whole entry): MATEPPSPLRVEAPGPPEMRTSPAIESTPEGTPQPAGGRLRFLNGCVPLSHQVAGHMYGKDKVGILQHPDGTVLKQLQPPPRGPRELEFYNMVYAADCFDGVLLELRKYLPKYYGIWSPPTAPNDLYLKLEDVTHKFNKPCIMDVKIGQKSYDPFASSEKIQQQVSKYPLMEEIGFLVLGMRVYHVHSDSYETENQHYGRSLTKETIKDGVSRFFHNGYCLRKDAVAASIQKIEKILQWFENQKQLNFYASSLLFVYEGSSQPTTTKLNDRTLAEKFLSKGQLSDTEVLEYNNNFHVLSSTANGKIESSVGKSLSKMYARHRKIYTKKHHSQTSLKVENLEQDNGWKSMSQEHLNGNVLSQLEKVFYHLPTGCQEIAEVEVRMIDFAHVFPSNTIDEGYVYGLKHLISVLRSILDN

O=c1c(O)c(-c2ccc(O)c(O)c2)oc2cc(O)cc(O)c12 [Compound 2, Quercetin]
inhibition of IP6K (IP6K): no inhibitory effect was observed
effect upon AKT activity (p-AKT T308 / total AKT) ([1]; HCT116, 2.5 µM): did not observe any statistically-significant effect
effect on InsP5 levels [2]: not affected
effect on InsP6 levels [2]: not affected
effect on InsP7 levels [2]: reduced InsP7 levels
effect upon AKT activity (p-AKT T308 / total AKT) ([3]; 3T3-L1, 2.5 µM): increased
effect on InsP7 synthesis / levels ([4]; HCT116, 2.5 µM, 3.5 hr): inhibited InsP7 synthesis
effect on InsP5 ([4]; HCT116, 2.5 µM, time course): without significantly impacting
effect on InsP6 ([4]; HCT116, 2.5 µM, time course): without significantly impacting
reduction of InsP7 levels ([4]; HCT116, 2.5 µM, time course): 50 – 70%
time of greatest diminution in cellular InsP7 content ([4]; HCT116, 2.5 µM, time course): 30 min
total DPM of InsP7 peak ([4]; HCT116, 10 μM, 3.5 h, representative HPLC, control 2160): 195 DPM
total DPM of InsP5 peak ([4]; HCT116, 10 μM, 3.5 h, representative HPLC, control 14677): 10,989 DPM
total DPM of InsP6 peak ([4]; HCT116, 10 μM, 3.5 h, representative HPLC, control 36,327): 39521 DPM
effect on InsP6 levels ([4]; HCT116, 10 µM, 3.5 hr): not affected
reduction of InsP5 levels ([4]; HCT116, 10 µM, 3.5 hr): approx. 25%
effect on InsP7 levels, dose dependence ([4]; HCT116, 1–10 µM, 3.5 hr): dose-dependent reductions in InsP7 levels
concentration recorded in the human small intestine and colon [5]: 2500 nM
concentration in serum ([5]; even after dietary supplementation): ≤ 1000 nM

O=C1C[C@@H](c2ccc(O)cc2)Oc2cc(O)cc(O)c21 [Compound 17, Naringenin]
fold higher IC50 against hIP6K2 compared to 5 (hIP6K2): at least 4 fold

COc1cc(-c2oc3cc(O)cc(O)c3c(=O)c2O)ccc1O [Compound 6, Isorhamnetin]
effect on InsP5 levels ([4]; HCT116, 2.5 µM, 3.5 hr): not significantly affected
effect on InsP6 levels ([4]; HCT116, 2.5 µM, 3.5 hr): not significantly affected
effect on InsP7 synthesis / levels ([4]; HCT116, 2.5 µM, 3.5 hr): inhibited InsP7 synthesis

O=c1cc(-c2ccc(O)cc2)oc2cc(O)cc(O)c12 [Compound 5, Apigenin]
fold higher IC50 against hIP6K2 compared to 2 (hIP6K2; relative to compound 2): 10 fold

COc1cc(O)c2c(=O)cc(-c3ccc(O)cc3)oc2c1 [Compound 10, Genkwanin]
fold higher IC50 against hIP6K2 compared to 5 (hIP6K2): 3 fold

COc1cc(O)c2c(=O)c(O)c(-c3ccc(O)c(O)c3)oc2c1 [Compound 11, Rhamnetin]
fold higher IC50 (reduction in inhibitory activity) against hIPMK compared to 2 (hIPMK): 6 fold
fold higher IC50 against hIP6K2 compared to 2 (hIP6K2; relative to compound 2): 2.6 fold
fold increase in selectivity for hIP6K2 (vs hIPMK) compared to 2 (hIP6K2; relative to compound 2): 2.4 fold
effect on InsP5 levels ([4]; HCT116, 2.5 µM, 3.5 hr): not significantly affected
effect on InsP6 levels ([4]; HCT116, 2.5 µM, 3.5 hr): not significantly affected
effect on InsP7 synthesis / levels ([4]; HCT116, 2.5 µM, 3.5 hr): inability of 11 to reduce InsP7

O=c1cc(-c2ccc(O)c(O)c2)oc2cc(O)cc(O)c12 [Compound 3, Luteolin]
effect upon AKT activity (p-AKT T308 / total AKT) ([1]; HCT116, 2.5 µM): did not observe any statistically-significant effect
effect on InsP5 levels [2]: not affected
effect on InsP6 levels [2]: not affected
effect on InsP7 levels [2]: reduced InsP7 levels
fold higher IC50 (reduction in inhibitory activity) against hIPMK compared to 2 (hIPMK): 2.4- to 3 fold
fold higher IC50 against hIP6K2 compared to 2 (hIP6K2; relative to compound 2): 1.9 fold
effect upon AKT activity (p-AKT T308 / total AKT) ([3]; 3T3-L1, 2.5 µM): increased
effect on InsP7 synthesis / levels ([4]; HCT116, 2.5 µM, 3.5 hr): inhibited InsP7 synthesis

O=c1c(O)c(-c2cc(O)c(O)c(O)c2)oc2cc(O)cc(O)c12 [Compound 1, Myricetin]
inhibition of IP6K (IP6K): inhibitor
effect on InsP5 levels ([4]; HCT116, 2.5 µM, 3.5 hr): not significantly affected
effect on InsP6 levels ([4]; HCT116, 2.5 µM, 3.5 hr): not significantly affected
effect on InsP7 synthesis / levels ([4]; HCT116, 2.5 µM, 3.5 hr): inhibited InsP7 synthesis; also recorded: only slightly altered InsP7 levels

O=c1cc(-c2ccc(O)c(O)c2)oc2cccc(O)c12 [Compound 9, 5,3’,4’-Trihydroxyflavone]
fold higher IC50 against hIP6K2 compared to 3 (hIP6K2): 6 fold

O=c1c(O)c(-c2ccc(O)cc2)oc2cc(O)cc(O)c12 [Compound 4, Kaempferol]
fold higher IC50 (reduction in inhibitory activity) against hIPMK compared to 2 (hIPMK): 2 fold
fold higher IC50 against hIP6K2 compared to 2 (hIP6K2; relative to compound 2): 3.6 fold
effect on InsP5 levels ([4]; HCT116, 2.5 µM, 3.5 hr): not significantly affected
effect on InsP6 levels ([4]; HCT116, 2.5 µM, 3.5 hr): not significantly affected
effect on InsP7 synthesis / levels ([4]; HCT116, 2.5 µM, 3.5 hr): inhibited InsP7 synthesis

COc1ccc(-c2cc(=O)c3c(O)cc(O)cc3o2)cc1O [Compound 7, Diosmetin]
effect upon AKT activity (p-AKT T308 / total AKT) ([1]; HCT116, 2.5 µM): did not observe any statistically-significant effect
effect on InsP5 levels [2]: not affected
effect on InsP6 levels [2]: not affected
effect on InsP7 levels [2]: reduced InsP7 levels
effect upon AKT activity (p-AKT T308 / total AKT) ([3]; 3T3-L1, 2.5 µM): increased
effect on InsP7 synthesis / levels ([4]; HCT116, 2.5 µM, 3.5 hr): inhibited InsP7 synthesis; also recorded: most effective inhibitor of InsP7 levels
effect on InsP5 ([4]; HCT116, 2.5 µM, time course): no effect
effect on InsP6 ([4]; HCT116, 2.5 µM, time course): did not significantly alter
effect on InsP7 synthesis ([4]; HCT116, 2.5 µM, time course): most sustained inhibition of InsP7 synthesis
reduction in IP6K activity ([4]; intact HCT116 cells, 2.5 µM): > 70%

O=C1C[C@@H](c2ccc(O)c(O)c2)Oc2cc(O)cc(O)c21 [Compound 16, Eriodictyol]
fold loss of activity against hIPMK compared to 3 (hIPMK; relative to compound 3): > 5.5 fold
fold higher IC50 against hIP6K2 compared to 3 (hIP6K2): 19 fold

O=[N+]([O-])c1ccc(CNc2nc(NCc3cccc(C(F)(F)F)c3)nc3[nH]cnc23)cc1 [TNP, N2-(m-(trifluoromethyl)benzyl) N6-(p-nitrobenzyl)purine, reference compound]
effect upon AKT activity (p-AKT T308 / total AKT) ([1]; HCT116, 10 µM TNP): did not affect AKT activity
effect upon AKT activity (p-AKT T308 / total AKT) ([3]; 3T3-L1, 1 µM TNP): increased
